Data from ChEMBL document CHEMBL5724801, “EUbOPEN Chemogenomics Library - Multiplex” (2024).
Where “and” joins values, the source holds several entries; their conditions need not be identical. Equal entries are not always repeated.

System: U2OS
Assay: Multiplex assay against U2OS
Type: toxicity, cell-based
Conditions: human
Method in brief: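 Per cents of healthy-nucleus cells form the tubulin, mitochondrial-mass and membrane-permeability phenotype values. Live cells were stained at seeding with Hoechst33342, BioTracker Green Microtubule Cytoskeleton Dye, MitoTracker Red and Annexin V Alexa Fluor 680. After compound addition they were imaged on a CQ1 microscope at 37°C and 5% CO2, and CellPathfinder machine-learning gating split them into Hoechst high-intensity objects or normal cells, normal cells into healthy, pyknosed or fragmented nuclei, and pyknosed cells into mitotic or apoptotic.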

[1] = 12 h, 1 µM, compound concentration 1 uM
[2] = 12 h, 10 µM, compound concentration 10 uM
[3] = 24 h, 1 µM, compound concentration 1 uM
[4] = 24 h, 10 µM, compound concentration 10 uM
[5] = 48 h, 1 µM, compound concentration 1 uM
[6] = 48 h, 10 µM, compound concentration 10 uM

CN(C)Cc1cccc(NC(=C2C(=O)Nc3cc(C(=O)N(C)C)ccc32)c2ccccc2)c1
Population Apoptotic (%) [1]: 28.26% and 30.43% | Population Fragmented Nuclei (%) [1]: 2.06% and 3.41% | Population Healthy Nuclei (%) [1]: 87.39% and 83.52% | Population Hoechst High Intensity Objects (%) [1]: 0% | Population Membrane Permeable-Phenotype (%) [1]: 0.52% and 6.8% | Population Mitochondria Different-Phenotype (%) [1]: 0% and 12.24% | Population Mitotic Cells (%) [1]: 71.74% and 69.57% | Population Normal (%) [1]: 100% | Population Pyknosed Nuclei (%) [1]: 10.55% and 13.07% | Population Tubulin-Different-Phenotype (%) [1]: 2.1% and 0.68% | Total Cell Count [1]: 436 and 176 | Population Apoptotic (%) [2]: 55.32% and 60.53% | Population Fragmented Nuclei (%) [2]: 3.8% and 4.6% | Population Healthy Nuclei (%) [2]: 81.33% and 73.56% | Population Hoechst High Intensity Objects (%) [2]: 0% | Population Membrane Permeable-Phenotype (%) [2]: 17.12% and 38.28% | Population Mitotic Cells (%) [2]: 44.68% and 39.47% | Population Normal (%) [2]: 100% | Population Pyknosed Nuclei (%) [2]: 14.87% and 21.84% | Population Tubulin-Different-Phenotype (%) [2]: 58.37% and 42.19% | Total Cell Count [2]: 316 and 174 | Population Apoptotic (%) [3]: 51.56% and 40% | Population Fragmented Nuclei (%) [3]: 1.88% and 1.95% | Population Healthy Nuclei (%) [3]: 87.2% and 85.85% | Population Hoechst High Intensity Objects (%) [3]: 0.17% and 0% | Population Membrane Permeable-Phenotype (%) [3]: 1.76% and 3.98% | Population Mitotic Cells (%) [3]: 48.44% and 60% | Population Normal (%) [3]: 99.83% and 100% | Population Pyknosed Nuclei (%) [3]: 10.92% and 12.2% | Population Tubulin-Different-Phenotype (%) [3]: 1.96% and 2.27% | Total Cell Count [3]: 587 and 205 | Population Apoptotic (%) [4]: 70.87% and 69.84% | Population Fragmented Nuclei (%) [4]: 5.07% and 6.21% | Population Healthy Nuclei (%) [4]: 65.92% and 58.19% | Population Hoechst High Intensity Objects (%) [4]: 0.28% and 0% | Population Membrane Permeable-Phenotype (%) [4]: 18.8% and 30.1% | Population Mitotic Cells (%) [4]: 29.13% and 30.16% | Population Normal (%) [4]: 99.72% and 100% | Population Pyknosed Nuclei (%) [4]: 29.01% and 35.59% | Population Tubulin-Different-Phenotype (%) [4]: 47.86% and 58.25% | Total Cell Count [4]: 356 and 177 | Population Apoptotic (%) [5]: 54.74% and 41.51% | Population Fragmented Nuclei (%) [5]: 2.6% and 1.21% | Population Healthy Nuclei (%) [5]: 87.9% and 82.73% | Population Hoechst High Intensity Objects (%) [5]: 0% | Population Membrane Permeable-Phenotype (%) [5]: 1.02% and 2.56% | Population Mitochondria Different-Phenotype (%) [5]: 0% and 5.13% | Population Mitotic Cells (%) [5]: 45.26% and 58.49% | Population Normal (%) [5]: 100% | Population Pyknosed Nuclei (%) [5]: 9.5% and 16.06% | Population Tubulin-Different-Phenotype (%) [5]: 0.57% and 2.56% | Population Apoptotic (%) [6]: 82.42% and 88.41% | Population Fragmented Nuclei (%) [6]: 3.22% and 2.72% | Population Healthy Nuclei (%) [6]: 72.39% and 59.78% | Population Hoechst High Intensity Objects (%) [6]: 0% | Population Mitochondria Different-Phenotype (%) [6]: 14.07% and 38.18% | Population Mitotic Cells (%) [6]: 17.58% and 11.59% | Population Normal (%) [6]: 100% | Population Pyknosed Nuclei (%) [6]: 24.4% and 37.5% | Population Tubulin-Different-Phenotype (%) [6]: 61.85% and 69.09% | Total Cell Count [6]: 373 and 184

C[C@H](C[C@H](N)C(=O)O)C(=O)O [2S,4R-4-METHYLGLUTAMATE]
Population Apoptotic (%) [1]: 31.91% and 61.54% | Population Fragmented Nuclei (%) [1]: 3.36% and 4% | Population Healthy Nuclei (%) [1]: 85.37% and 85.6% | Population Hoechst High Intensity Objects (%) [1]: 0% | Population Membrane Permeable-Phenotype (%) [1]: 2.25% and 5.61% | Population Mitochondria Different-Phenotype (%) [1]: 0% and 3.74% | Population Mitotic Cells (%) [1]: 68.09% and 38.46% | Population Normal (%) [1]: 100% | Population Pyknosed Nuclei (%) [1]: 11.27% and 10.4% | Population Tubulin-Different-Phenotype (%) [1]: 0.28% and 0% | Population Apoptotic (%) [2]: 36.84% and 47.06% | Population Fragmented Nuclei (%) [2]: 0.57% and 3.31% | Population Healthy Nuclei (%) [2]: 88.51% and 85.43% | Population Hoechst High Intensity Objects (%) [2]: 0% | Population Membrane Permeable-Phenotype (%) [2]: 1.95% and 3.88% | Population Mitochondria Different-Phenotype (%) [2]: 0.32% and 6.98% | Population Mitotic Cells (%) [2]: 63.16% and 52.94% | Population Normal (%) [2]: 100% | Population Pyknosed Nuclei (%) [2]: 10.92% and 11.26% | Population Tubulin-Different-Phenotype (%) [2]: 3.25% and 0.78% | Total Cell Count [2]: 348 and 151 | Population Apoptotic (%) [3]: 54.55% and 80% | Population Fragmented Nuclei (%) [3]: 3.12% and 6.67% | Population Healthy Nuclei (%) [3]: 86.79% and 84.24% | Population Hoechst High Intensity Objects (%) [3]: 0% and 0.6% | Population Membrane Permeable-Phenotype (%) [3]: 1.48% and 3.6% | Population Mitochondria Different-Phenotype (%) [3]: 0% and 5.04% | Population Mitotic Cells (%) [3]: 45.45% and 20% | Population Normal (%) [3]: 100% and 99.4% | Population Pyknosed Nuclei (%) [3]: 10.09% and 9.09% | Population Tubulin-Different-Phenotype (%) [3]: 0.42% and 0% | Population Apoptotic (%) [4]: 38.3% and 31.25% | Population Fragmented Nuclei (%) [4]: 0.43% and 1.99% | Population Healthy Nuclei (%) [4]: 89.42% and 90.05% | Population Hoechst High Intensity Objects (%) [4]: 0.22% and 0% | Population Membrane Permeable-Phenotype (%) [4]: 1.45% and 3.31% | Population Mitochondria Different-Phenotype (%) [4]: 0.48% and 3.87% | Population Mitotic Cells (%) [4]: 61.7% and 68.75% | Population Normal (%) [4]: 99.78% and 100% | Population Pyknosed Nuclei (%) [4]: 10.15% and 7.96% | Population Tubulin-Different-Phenotype (%) [4]: 1.45% and 0.55% | Total Cell Count [4]: 464 and 201 | Population Apoptotic (%) [5]: 50% and 51.52% | Population Fragmented Nuclei (%) [5]: 3.72% and 3.91% | Population Healthy Nuclei (%) [5]: 89.03% and 84.34% | Population Hoechst High Intensity Objects (%) [5]: 0% | Population Membrane Permeable-Phenotype (%) [5]: 1.47% and 2.11% | Population Mitochondria Different-Phenotype (%) [5]: 0% and 2.95% | Population Mitotic Cells (%) [5]: 50% and 48.48% | Population Normal (%) [5]: 100% | Population Pyknosed Nuclei (%) [5]: 7.24% and 11.74% | Population Tubulin-Different-Phenotype (%) [5]: 1.02% and 1.27% | Population Apoptotic (%) [6]: 54.05% and 54.84% | Population Fragmented Nuclei (%) [6]: 2.19% and 2.47% | Population Healthy Nuclei (%) [6]: 89.7% and 89.01% | Population Hoechst High Intensity Objects (%) [6]: 0% | Population Membrane Permeable-Phenotype (%) [6]: 1.1% and 1.23% | Population Mitochondria Different-Phenotype (%) [6]: 0.12% and 1.23% | Population Mitotic Cells (%) [6]: 45.95% and 45.16% | Population Normal (%) [6]: 100% | Population Pyknosed Nuclei (%) [6]: 8.11% and 8.52% | Population Tubulin-Different-Phenotype (%) [6]: 1.47% and 0.31% | Total Cell Count [6]: 913 and 364
